In ChEMBL document CHEMBL5136966, “Synthesis and biological evaluation of N 6 derivatives of 8-azapurine as novel antiplatelet agents” (RSC Med Chem, 2021):

How the values were obtained:
Platelet = assay: Potency index, ratio of ticagrelor IC50 to test compound IC50 for antiplatelet activity against ADP-induced human platelet in platelet rich plasma assessed as inhibition of platelet aggregation; format: functional
[1] = Antiplatelet activity against ADP-induced human platelet in platelet rich plasma assessed as inhibition of platelet aggregation preincubated for 2 mins followed by ADP stimulation and measured for 5 mins by aggregometry; format: functional, cell-based
Summary of the method: (§1)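 Human whole blood anticoagulated with 3.8% sodium citrate (1:9 v/v); PRP by centrifugation at 300 rpm for 20 min at room temperature, PPP at 900 rpm for 10 min. Compound in DMSO (final under 0.5%) added to PRP, 2 min at 37 °C, then ADP 10 μM. Aggregometer stirred at 900 rpm, 37 °C, calibrated with PRP and PPP, read 5 min (Born). Inhibition from maximal trace height versus DMSO vehicle.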

[2] = Antiplatelet activity against ADP-induced human platelet in platelet rich plasma assessed as inhibition of platelet aggregation at 10 uM preincubated for 2 mins followed by ADP stimulation and measured for 5 mins by aggregometry relative to control; format: functional; conditions: 7 min; summary of the method: as §1
[3] = Antiplatelet activity against ADP-induced human platelet in platelet rich plasma assessed as inhibition of platelet aggregation at 3 uM preincubated for 2 mins followed by ADP stimulation and measured for 5 mins by aggregometry relative to control; format: functional; conditions: 7 min; summary of the method: as §1
[4] = Toxicity in mouse assessed as change in body weight at 1500 mg/kg, po administered via gavage measured for 14 days; format: organism-based; conditions: in vivo, 336 h, time 14 day
Summary of the method: (§2)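 Single-dose oral gavage study run under GLP. Forty mice (20 male, 20 female) were randomly split into a treated group and a vehicle group of 20 each (10 male, 10 female). The vehicle group got aqueous sodium carboxymethyl cellulose.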

[5] = Toxicity in mouse assessed as bleeding time at 5 mg/kg, po administered via gavage measured after 1 hr by bleeding tail test (reference value: 5.2 mins); format: organism-based; conditions: in vivo
[6] = Stability of compound in fasted-state simulated intestinal fluid incubated for 1 day; format: ADME; conditions: read-out: Stability
[7] = Stability in mouse liver microsomes measured after 2 hrs; format: ADME, Microsome; conditions: read-out: Stability
[8] = Stability of compound in fasted-state simulated gastric fluid incubated for 1 day; format: ADME; conditions: read-out: Stability
[9] = Toxicity in mouse assessed as blood loss at 5 mg/kg, po administered via gavage measured after 1 hr by bleeding tail test (reference value: 34.92 uL); format: organism-based; conditions: in vivo
Mus musculus [10] = assay: Antiplatelet activity against ADP-induced platelet aggregation in mouse assessed as inhibition of platelet aggregation at 2.5 mg/kg, iv measured after 1 hr by turbidimetric method relative to control; format: functional
Summary of the method: (§3)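 Male mice of about 20 g received compound iv (2.5 mg/kg) or orally (5 mg/kg). After 1 h, blood was drawn from the abdominal aorta into 3.8% citrate. PRP was obtained at 1000 rpm for 7 min, adjusted with PPP to about 2 × 10^6 platelets/mL and incubated 10 min at 37 °C. ADP final 5 μM; turbidimetric aggregation read, PRP as zero and PPP as 100%.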

[11] = Toxicity in mouse assessed as death at 1500 mg/kg, po administered via gavage measured for 14 days; format: organism-based; conditions: in vivo, 336 h, time 14 day; summary of the method: as §2
[12] = Stability in mouse liver microsomes measured after 1 hr; format: ADME, Microsome; conditions: read-out: Stability
Mus musculus [13] = assay: Antiplatelet activity against ADP-induced platelet aggregation in mouse assessed as inhibition of platelet aggregation at 5 mg/kg, po measured after 1 hr by turbidimetric method relative to control; format: functional; summary of the method: as §3
[14] = Stability of compound in PBS buffer incubated for 1 week at 37 degC; format: physicochemical; conditions: time 1 weeks, read-out: Stability
P2Y purinoceptor 12 = P2Y purinoceptor 12 (Homo sapiens, UniProt Q9H244); assay: Inhibition of P2Y12 receptor in human platelet assessed as reduction in ADP-induced VASP phosphorylation by flow cytometry; format: functional, cell-based
Chain of P2Y purinoceptor 12 (Q9H244 whole entry): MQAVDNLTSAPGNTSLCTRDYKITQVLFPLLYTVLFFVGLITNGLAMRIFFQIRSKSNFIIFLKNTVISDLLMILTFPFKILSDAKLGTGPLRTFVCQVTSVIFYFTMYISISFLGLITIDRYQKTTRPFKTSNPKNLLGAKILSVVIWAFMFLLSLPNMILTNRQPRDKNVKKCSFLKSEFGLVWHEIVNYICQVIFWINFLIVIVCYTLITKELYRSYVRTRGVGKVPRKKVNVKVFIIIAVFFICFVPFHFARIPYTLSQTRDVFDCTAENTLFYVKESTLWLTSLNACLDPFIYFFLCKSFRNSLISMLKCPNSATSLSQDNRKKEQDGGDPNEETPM

Compound	IC50 [1] [nM]	inhibition at 10 µM [2] [%]	inhibition at 3 µM [3] [%]	also measured
CCCSc1nc(N/N=C/c2ccccc2)c2nnn([C@@H]3C[C@H](O)[C@@H](O)[C@H]3O)c2n1	450	100	81.6	Ratio IC50 (Platelet): 2
CCCSc1nc(N/N=C/c2ccc(F)c(F)c2)c2nnn([C@@H]3C[C@H](O)[C@@H](O)[C@H]3O)c2n1	–	96.5	62.7	–
CCCSc1nc(N/N=C/c2ccccc2O)c2nnn([C@@H]3C[C@H](O)[C@@H](O)[C@H]3O)c2n1	670	92.1	83.6	–
CCCSc1nc(N/N=C/c2cccc(O)c2)c2nnn([C@@H]3C[C@H](O)[C@@H](O)[C@H]3O)c2n1	200	100	93.4	Activity [4]: Non-Toxic; Time [5]: 10.4 min; remaining at 24 h [6]: 97.4%; remaining at 2 h [7]: 73.7%; remaining at 24 h [8]: 96.7%; Activity [9]: 44.5 µL; inhibition in vivo at 2.5 mg/kg (Mus musculus [10]): 62.2%; Activity [11]: Non-Toxic; Ratio IC50 (Platelet): 4; remaining at 1 h [12]: 81.2%; inhibition in vivo at 5 mg/kg (Mus musculus [13]): 73.3%; remaining at 168 h [14]: 98.3%; IC50 (P2Y purinoceptor 12): 46 nM
CCCSc1nc(N/N=C/c2ccc(O)cc2)c2nnn([C@@H]3C[C@H](O)[C@@H](O)[C@H]3O)c2n1	780	100	86.3	–
CCCSc1nc(N/N=C/c2ccc(O)cc2O)c2nnn([C@@H]3C[C@H](O)[C@@H](O)[C@H]3O)c2n1	–	98.3	63.4	–
CCCSc1nc(N/N=C/c2ccccc2OC)c2nnn([C@@H]3C[C@H](O)[C@@H](O)[C@H]3O)c2n1	–	48.7	11.7	–
CCCSc1nc(N/N=C/c2ccc(OC)cc2)c2nnn([C@@H]3C[C@H](O)[C@@H](O)[C@H]3O)c2n1	1300	81.5	71.4	–
CCCSc1nc(N/N=C/c2ccc(OC)c(OC)c2)c2nnn([C@@H]3C[C@H](O)[C@@H](O)[C@H]3O)c2n1	–	78.3	33.4	–
CCCSc1nc(N/N=C/c2ccccc2Cl)c2nnn([C@@H]3C[C@H](O)[C@@H](O)[C@H]3O)c2n1	–	83.2	51.6	–
CCCSc1nc(N/N=C/c2ccc(Cl)cc2)c2nnn([C@@H]3C[C@H](O)[C@@H](O)[C@H]3O)c2n1	–	53.7	7	–
CCCSc1nc(N/N=C/c2ccc(Cl)cc2Cl)c2nnn([C@@H]3C[C@H](O)[C@@H](O)[C@H]3O)c2n1	–	50.1	–	–
CCCSc1nc(N/N=C/c2cccc([N+](=O)[O-])c2)c2nnn([C@@H]3C[C@H](O)[C@@H](O)[C@H]3O)c2n1	660	88.6	76.3	–
CCCSc1nc(N/N=C/c2ccc([N+](=O)[O-])cc2)c2nnn([C@@H]3C[C@H](O)[C@@H](O)[C@H]3O)c2n1	–	62.7	5	–
CCCSc1nc(N/N=C/c2ccccn2)c2nnn([C@@H]3C[C@H](O)[C@@H](O)[C@H]3O)c2n1	–	71.7	36.4	–
CCCSc1nc(N/N=C/c2cccs2)c2nnn([C@@H]3C[C@H](O)[C@@H](O)[C@H]3O)c2n1	400	95.4	80.5	–
CCCSc1nc(NC2CC2)c2nnn([C@@H]3C[C@H](OCCO)[C@@H](O)[C@H]3O)c2n1	–	14.8	–	–
CCCNc1nc(SCCC)nc2c1nnn2[C@@H]1C[C@H](OCCO)[C@@H](O)[C@H]1O	–	13.6	–	–
CCCSc1nc(NC2CC2)c2nnn([C@@H]3C[C@H](O)[C@@H](O)[C@H]3O)c2n1	820	86.3	–	–
CCCSc1nc(N/N=C/c2ccc(Cl)cc2)c2nnn([C@@H]3C[C@H](OCCO)[C@@H](O)[C@H]3O)c2n1	–	69.1	9.1	–

Compound	IC50 [1] [nM]	inhibition at 10 µM [2] [%]	inhibition at 3 µM [3] [%]	also measured
CCCSc1nc(NCCc2cccc(F)c2)c2nnn([C@@H]3C[C@H](O)[C@@H](O)[C@H]3O)c2n1	–	68.3	–	–
CCCSc1nc(NC2CCCCC2)c2nnn([C@@H]3C[C@H](OCCO)[C@@H](O)[C@H]3O)c2n1	–	5.3	–	–
CCCSc1nc(NCC)c2nnn([C@@H]3C[C@H](OCCO)[C@@H](O)[C@H]3O)c2n1	4890	21.4	–	–
CCCSc1nc(NCCc2ccc(O)cc2)c2nnn([C@@H]3C[C@H](O)[C@@H](O)[C@H]3O)c2n1	–	76.8	–	–
CCCSc1nc(NC2CCCC2)c2nnn([C@@H]3C[C@H](OCCO)[C@@H](O)[C@H]3O)c2n1	–	8.1	–	–
CCCNc1nc(SCCC)nc2c1nnn2[C@@H]1C[C@H](O)[C@@H](O)[C@H]1O	–	68.6	–	–
CCCSc1nc(NCC(C)C)c2nnn([C@@H]3C[C@H](OCCO)[C@@H](O)[C@H]3O)c2n1	–	7.8	–	–
CCCCNc1nc(SCCC)nc2c1nnn2[C@@H]1C[C@H](OCCO)[C@@H](O)[C@H]1O	3160	40.8	–	–
CCCSc1nc(NCCCO)c2nnn([C@@H]3C[C@H](OCCO)[C@@H](O)[C@H]3O)c2n1	–	13.9	–	–
CCCSc1nc(N/N=C/c2cccc([N+](=O)[O-])c2)c2nnn([C@@H]3C[C@H](OCCO)[C@@H](O)[C@H]3O)c2n1	–	95.5	77.3	–
CCCSc1nc(NCCO)c2nnn([C@@H]3C[C@H](OCCO)[C@@H](O)[C@H]3O)c2n1	–	15.2	–	–
CCCSc1nc(N/N=C/c2ccc([N+](=O)[O-])cc2)c2nnn([C@@H]3C[C@H](OCCO)[C@@H](O)[C@H]3O)c2n1	–	90.9	70.9	–
CCCSc1nc(N/N=C/c2cccc(O)c2)c2nnn([C@@H]3C[C@H](OCCO)[C@@H](O)[C@H]3O)c2n1	580	100	85.4	–
CCCSc1nc(N/N=C/c2ccc(F)c(F)c2)c2nnn([C@@H]3C[C@H](OCCO)[C@@H](O)[C@H]3O)c2n1	–	85.4	46.3	–
CCCSc1nc(NCCO)c2nnn([C@@H]3C[C@H](O)[C@@H](O)[C@H]3O)c2n1	–	69.4	–	–
CCCSc1nc(NCCc2ccccc2)c2nnn([C@@H]3C[C@H](O)[C@@H](O)[C@H]3O)c2n1	–	33.4	–	–
CCCSc1nc(NCCCc2ccccc2)c2nnn([C@@H]3C[C@H](O)[C@@H](O)[C@H]3O)c2n1	–	29.3	–	–
CCCSc1nc(NCCCO)c2nnn([C@@H]3C[C@H](O)[C@@H](O)[C@H]3O)c2n1	1780	70.3	–	–
CCCCNc1nc(SCCC)nc2c1nnn2[C@@H]1C[C@H](O)[C@@H](O)[C@H]1O	–	85.4	–	–
CCCSc1nc(N[C@@H]2C[C@H]2c2ccc(F)c(F)c2)c2nnn([C@@H]3C[C@H](OCCO)[C@@H](O)[C@H]3O)c2n1 [TICAGRELOR]	740	92.7	78.6	Time [5]: > 20 min; Activity [9]: 73.25 µL; inhibition in vivo at 2.5 mg/kg (Mus musculus [10]): 52.2%; inhibition in vivo at 5 mg/kg (Mus musculus [13]): 69.4%; IC50 (P2Y purinoceptor 12): 39 nM
